Assay results gathered from unrelated publications.
Protocols differ between the studies behind these lines.
Effect on: metabolic stability
Host: human
Sample: liver microsomes

SMILES	conditions	microsomal CLint [µL/min/mg]
O=C(NCc1nc(-c2ccccc2)cs1)[C@H]1CCCN(C(=O)COCC(F)F)C1	0.5 µM	18
CCN(c1ccc(C)cc1)c1ccc(NC(=O)CN(C)c2ccccc2N2CCCC2=O)cn1		408
O=C(NCc1nc(-c2ccc(C(F)(F)F)cc2)cs1)[C@H]1CCCN(C(=O)COCCN2CCCC2)C1	0.5 µM	14
O=c1c2ccc(Oc3ccc(OC(F)(F)F)cc3)cc2[nH]c2cc(F)c(Cl)cc12	1 µM, pH 7.4	2.59
O=C(NCc1nc(-c2ccccc2)cs1)[C@H]1CCCN(C(=O)COCC2CC2)C1	0.5 µM	102
O=C1NC(CF)(CF)C(=O)N1c1ccc(F)c(C(F)(F)F)c1		< 7
O=c1c2c([nH]c3c(Oc4ccc(OC(F)(F)F)cc4)cccc13)CCCC2	1 µM, pH 7.4	21
CCONC(=O)N1CCC[C@H](C(=O)NCc2nc(-c3ccc(C#N)cc3)cs2)C1	0.5 µM	9
O=c1c2ccc(OCc3ccc(C(F)(F)F)cc3)cc2[nH]c2cc(Cl)cc(F)c12	1 µM, pH 7.4	6.71
CC(C)N(c1ccc(Cl)c(F)c1)c1ccc(NC(=O)CN(C)c2ccccc2N2CCCC2=O)cn1		287
O=c1c2ccc(OCc3cccc(OC(F)(F)F)c3)cc2[nH]c2ccc(Cl)c(F)c12	1 µM, pH 7.4	1.24
Cc1ccc(Nc2cnnc3ccc(-c4ccc(N5CCCN(C)CC5)cc4)cc23)cn1		75
CC(C)(C)OC(=O)N1CCC(Oc2ccc3c(=O)c4c(Cl)cc(F)cc4[nH]c3c2)CC1	1 µM, pH 7.4	7.13
COCC(=O)N1CCC[C@H](C(=O)NCc2nc(-c3ccc(NC4CCC4)nc3)cs2)C1	0.5 µM	15
Cc1[nH]c(C)c(S(=O)(=O)Nc2ccc(C(F)(F)F)c(Cl)c2)c1C(=O)N1CCC(F)(F)C1		68
CCCN(CCC)CCNc1ccc2c(=O)c3c([nH]c2c1)CCCC3	1 µM, pH 7.4	21.4
CNC(C)(C)COCC(=O)N1CCC[C@H](C(=O)NCc2nc(-c3ccc(C(F)(F)F)cc3)cs2)C1	0.5 µM	12
CC1(C)NC(=O)N(c2cc(C(F)(F)F)c(F)cc2C#N)C1=O		< 7
Cc1ccc(N(C)c2ccc(NC(=O)CN(C)c3cc(F)ccc3N3CCCC3=O)cc2)cc1		260
Cc1cc(N2C(=O)NC(C)(C)C2=O)cc(C(F)(F)F)n1		< 7
O=c1c2ccc(Oc3ccc(OC(F)(F)F)cc3)cc2[nH]c2cc(Cl)c(F)cc12	1 µM, pH 7.4	5.07
